# According to ChEMBL document CHEMBL5034006, “Lead Optimization of 3,5-Disubstituted-7-Azaindoles for the Treatment of Human African Trypanosomiasis” (J Med Chem, 2021):
# Columns and labels:
# [1] = Intrinsic clearance in human liver microsomes assessed per mg protein by LC-MS/MS analysis; format: ADME, Microsome
# [2] = Intrinsic clearance in rat hepatocytes assessed per million cells by LC-MS/MS analysis; format: ADME, cell-based, Hepatocyte
# [3] = Half life in mouse plasma; format: ADME, cell-free
# [4] = Half life in mouse liver microsomes; format: ADME, Microsome
# [5] = Cmax in Balb/c mouse at 10 mg/kg, ip measured after 1 hr by LC-MS/MS analysis; format: ADME, organism-based; set-up: route intraperitoneal, dose 10 mg/kg, time 1 hrs; conditions: in vivo
# How it was run: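 BALB/c mice (n=3) received a single 10 mg/kg intraperitoneal dose. Retro-orbital blood samples were taken at 0.083, 0.25, 0.5, 1, 2, 4, 8 and 24 h post-dose, and plasma levels were quantified by LC-MS-MS. Cmax is the mean of the three animals, read from the plasma concentration–time profile.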
# [6] = Tmax in Balb/c mouse at 10 mg/kg, ip by LC-MS/MS analysis; format: ADME, organism-based; conditions: in vivo
# How it was run: (§1)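 BALB/c mice, n=3, single 10 mg/kg intraperitoneal dose. Blood (50 μL) taken by retro-orbital bleed at 0.083, 0.25, 0.5, 1, 2, 4, 8 and 24 h post-dose. Plasma levels measured by LC-MS-MS. Brain and plasma levels from sparse sampling at 0.5 and 4 h; LLOQ 9.77 ng/mL.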
# [7] = Drug level in Balb/c mouse brain at 10 mg/kg, ip measured after 0.5 hrs by LC-MS/MS analysis; format: ADME, organism-based; conditions: in vivo, BLD = below limit of detection; how it was run: as §1
# [8] = Permeability in human Caco2 cells; format: ADME, cell-based; conditions: caco-2
SMILES,CLint [1] [µL/min/mg],other results
N#Cc1cccc(-c2c[nH]c3ncc(N4CCCCC4)cc23)c1,300,
Cn1cc(-c2cnc3[nH]cc(C4CCN(C(=O)OC(C)(C)C)C4)c3c2)cn1 (configuration not stated),180,
Cc1ccc(S(=O)(=O)n2cc(-c3cccc(C#N)c3)c3cc(-c4cnn(C)c4)cnc32)cc1,15,
N#Cc1cccc(-c2c[nH]c3ncc(-c4cn[nH]c4)cc23)c1,290,
Cn1cc(-c2cnc3[nH]cc(C4CCCNC4)c3c2)cn1 (configuration not stated),< 3,
Cc1nn(C)c(C)c1-c1cnc2[nH]cc(-c3cccc(C#N)c3)c2c1,300,
Cn1cc(-c2cnc3[nH]cc(C4CCNC4)c3c2)cn1 (configuration not stated),< 3,
CC(C)(C)OC(=O)N1CCN(c2cnc3[nH]cc(-c4cccc(C#N)c4)c3c2)CC1,94,
CS(=O)(=O)c1ccc(-c2cnc3[nH]cc(-c4cccc(C#N)c4)c3c2)cc1,30,
CN1CCCN(c2cnc3[nH]cc(-c4cccc(C#N)c4)c3c2)CC1,82,
N#Cc1cccc(-c2c[nH]c3ncc(-c4cnn(C5CCOCC5)c4)cc23)c1,46,
CS(=O)(=O)c1ccc(Nc2cnc3[nH]cc(-c4cccc(C#N)c4)c3c2)cc1,33,
Cn1cc(-c2cnc3occ(-c4cccc(C#N)c4)c3c2)cn1,130,
N#Cc1cccc(-c2c[nH]c3ncc(-c4cncnc4)cc23)c1,31,
N#Cc1cccc(-c2c[nH]c3ncc(-c4ccncc4)cc23)c1,160,
CN1CCN(c2cnc3[nH]cc(-c4cccc(C#N)c4)c3c2)CC1,44,
Cc1c(-c2cnn(C)c2)cnc2[nH]cc(-c3cccc(C#N)c3)c12,210,
Cn1cc(-c2cnc3[nH]cc(C4CCNCC4)c3c2)cn1,3,
Cc1nn(C)cc1-c1cnc2[nH]cc(-c3cccc(C#N)c3)c2c1,250,
N#Cc1cccc(-c2n[nH]c3ncc(-c4cnn(C5CCOCC5)c4)cc23)c1,42,
CS(=O)(=O)N1CCN(c2cnc3[nH]cc(-c4cccc(C#N)c4)c3c2)CC1,32,
Cn1cc(-c2cnc3[nH]cc(C4CCN(C(=O)OC(C)(C)C)CC4)c3c2)cn1,300,
N#Cc1cccc(-c2c[nH]c3ncc(N4CCCC4)cc23)c1,50,
c1nc2[nH]cc(C3CCCNC3)c2cc1-c1cnn(C2CCOCC2)c1 (configuration not stated),< 3,
Cn1cc(-c2cnc3[nH]cc(C4CCCN(C(=O)OC(C)(C)C)C4)c3c2)cn1 (configuration not stated),> 300,
Cn1cc(-c2cnc3c(c2)c(-c2cccc(C#N)c2)cn3C)cn1,180,
N#Cc1cccc(-c2c[nH]c3ncc(-c4cnn(C5CCNCC5)c4)cc23)c1,< 3,CLH [2]: 19 µL/min; t1/2 [3]: > 2 h; t1/2 [4]: 0.567 h; Cmax [5]: 4413.3 ng/mL; Tmax [6]: 1 h; Drug uptake [7]: Bld; permeability [8]: Permeable

# More lines, main results first:
CLint [1] [µL/min/mg],SMILES,other results
190,Cn1cc(-c2cnc3[nH]cc(-c4cccc(C#N)c4)c3c2)cn1,
110,Cn1cc(-c2cnc3[nH]cc(-c4cccc(F)c4)c3c2)cn1,
300,Cn1cc(-c2cnc3[nH]cc(-c4ccc5[nH]ccc5c4)c3c2)cn1,
150,Cn1cc(-c2cnc3[nH]cc(-c4cncc(C#N)c4)c3c2)cn1,
190,Cn1cc(-c2ccc3[nH]cc(-c4cccc(C#N)c4)c3c2)cn1,
> 300,COc1cccc(-c2c[nH]c3ncc(-c4cnn(C)c4)cc23)c1,
64,Cn1cc(-c2cnc3[nH]cc(-c4ccc(F)c(C#N)c4)c3c2)cn1,
91,Cn1cc(-c2cnc3[nH]cc(-c4cc(F)cc(C#N)c4)c3c2)cn1,
88,Cn1cc(-c2cnc3[nH]cc(-c4ccc5nonc5c4)c3c2)cn1,
17,CN1CCC(n2cc(-c3cnc4[nH]cc(-c5cccc(C#N)c5)c4c3)cn2)CC1,
< 3,Cn1cc(-c2cnc3[nH]cc(-c4ccc(C(=O)O)cc4)c3c2)cn1,
90,Cn1cc(-c2cnc3[nH]cc(-c4ccc(F)c(F)c4)c3c2)cn1,
130,Cn1cc(-c2cnc3[nH]cc(-c4ccc(F)cc4)c3c2)cn1,
91,CC(C)(C)OC(=O)N1CCC(n2cc(-c3cnc4[nH]cc(-c5cccc(C#N)c5)c4c3)cn2)CC1,
130,Cc1ccc(-c2c[nH]c3ncc(-c4cnn(C)c4)cc23)cc1,
51,Cn1cc(-c2cnc3[nH]cc(-c4ccc(Cl)c(Cl)c4)c3c2)cn1,
200,Cn1cc(-c2cnc3[nH]cc(-c4ccccc4)c3c2)cn1,

CLint [1] [µL/min/mg],SMILES,other results
300,Cn1cc(-c2c[nH]c3ncc(-c4cccc(C#N)c4)cc23)cn1,
190,Cn1cc(-c2cnc3[nH]cc(-c4ccnc(C#N)c4)c3c2)cn1,
50,Cn1cc(-c2cnc3[nH]cc(-c4ccc(O)cc4)c3c2)cn1,
200,Cn1cc(-c2cnc3[nH]cc(-c4ccccc4C#N)c3c2)cn1,
14,Cn1cc(-c2cnc3[nH]cc(-c4cccc([N+](=O)[O-])c4)c3c2)cn1,
90,Cn1cc(-c2cnc3[nH]cc(-c4cccnc4)c3c2)cn1,
> 300,Cn1cc(-c2cnc3[nH]ccc3c2)cn1,
51,Cn1cc(-c2cnc3[nH]cc(-c4ccc(C#N)cc4)c3c2)cn1,
57,Cn1cc(-c2cnc3[nH]cc(-c4ccc(Cl)cc4)c3c2)cn1,
29,c1cc(-c2c[nH]c3ncc(-c4cnn(C5CCOCC5)c4)cc23)ccn1,
14,Cn1cc(-c2cnc3[nH]cc(-c4ccc(C(N)=O)cc4)c3c2)cn1,
15,Cn1cc(Nc2cnc3[nH]cc(-c4cccc(C#N)c4)c3c2)cn1,
39,Cn1cc(-c2cnc3[nH]cc(-c4ccncc4)c3c2)cn1,
150,Cn1cc(-c2cnc3[nH]cc(-c4ccccc4F)c3c2)cn1,
290,Cn1cc(-c2cnc3[nH]cc(-c4cccc(N)c4)c3c2)cn1,
180,COc1ccc(-c2c[nH]c3ncc(-c4cnn(C)c4)cc23)cc1,
